Calls of active or inactive are those of the source. The rule behind the calls is not given here.
How the values were obtained:
T-24 [1] = experiment: Down-regulation of RIPK1 expression in human T24 cells at 7.5 to 10 uM measured in presence of 60 uM Nec-1 after 16 hrs by Western blot analysis; format: functional, cell-based; settings: dose 7.5-10 µM
In short: (§1)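 T24 cells co-incubated 16 h with or without Nec-1 (60 μM). Lysates quantified by BCA, 40 μg protein resolved by SDS-PAGE, transferred to PVDF, probed with primary and peroxidase-conjugated secondary antibodies, detected by ECL. Band gray values normalized to β-actin loading control.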

T-24 [2] = experiment: Down-regulation of p-MLKL expression in human T24 cells at 7.5 to 10 uM measured in presence of 60 uM Nec-1 after 16 hrs by Western blot analysis; format: functional, cell-based; settings: dose 7.5-10 µM; in short: as §1
T-24 [3] = experiment: Induction of intracellular reactive oxygen species production in human T24 cells assessed as ROS level at 5 uM measured after 16 hrs by flow cytometry analysis; format: functional, cell-based
In short: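 After 16 h treatment, floating and adherent T24 cells pooled and loaded with DCFH-DA (final 10 μM) for 30 min at 37 °C in the dark, washed, resuspended in PBS and analyzed by flow cytometry; fluorescence also quantified by luminescence spectrometry. ROS expressed relative to control; mean ± S.D. of three independent experiments.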

T-24 [4] = experiment: Induction of necroptosis in human T24 cells assessed as viable cells at 12.5 uM and measured by trypan blue exclusion assay; format: functional; settings: read-out: Activity
In short: (§2)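 T24 cells (2 × 10^5/well) exposed for 16 h with or without Nec-1 (60 μM), then stained with trypan blue. Viable and dead cells counted. Result given as % viable cells relative to untreated control.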

T-24 [5] = experiment: Up-regulation of RIPK1 expression in human T24 cells at 2.5 to 7.5 uM measured by ELISA assay; format: functional, cell-based; settings: dose 2.5-7.5 µM
In short: (§3)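 T24 cells pretreated, collected, diluted in PBS, counted and stored overnight at −20 °C. After membrane disruption, lysates centrifuged at 5000 × g for 5 min (4 °C). RIPK1, RIPK3 and MLKL levels then measured with ELISA kits.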

T-24 [6] = experiment: Down-regulation of p-RIPK3 expression in human T24 cells at 7.5 to 10 uM measured in presence of 60 uM Nec-1 after 16 hrs by Western blot analysis; format: functional, cell-based; settings: dose 7.5-10 µM; in short: as §1
T-24 [7] = experiment: Induction of apoptosis in human T24 cells at 5 to 7.5 uM measured after 10 hrs by Hoechst 33342 and propidium iodide staining based flow cytometry analysis; format: functional, cell-based; settings: dose 5-7.5 µM
T-24 [8] = experiment: Induction of necroptosis in human T24 cells assessed as viable cells at 10 uM and measured by trypan blue exclusion assay; format: functional; settings: read-out: Activity; in short: as §2
T-24 [9] = experiment: Induction of intracellular reactive oxygen species production in human T24 cells at 5 to 10 uM measured in presence of 30 uM z-VAD after 16 hrs by flow cytometry analysis; format: functional, cell-based; settings: dose 5-10 µM
In short: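 After 5-23 treatment (16 h), floating and adherent T24 cells pooled and loaded with DCFH-DA (final 10 μM) for 30 min at 37 °C in the dark. Cells washed, resuspended in PBS and read by flow cytometry; quantified by luminescence spectrometry as % of control. Runs with zVAD (30 μM) or Nec-1 (60 μM). Three parallel samples.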

T-24 [10] = experiment: Up-regulation of RIPK3 expression in human T24 cells at 2.5 to 7.5 uM measured by ELISA assay; format: functional, cell-based; settings: dose 2.5-7.5 µM; in short: as §3
T-24 [11] = experiment: Down-regulation of VEGFR-1 mRNA expression in human T24 cells at 5 to 10 uM measured by RT-PCR analysis; format: functional, cell-based; settings: dose 5-10 µM
T-24 [12] = experiment: Down-regulation of VEGFR-2 mRNA expression in human T24 cells at 5 to 10 uM measured by RT-PCR analysis; format: functional, cell-based; settings: dose 5-10 µM
T-24 [13] = experiment: Down-regulation of RIPK3 expression in human T24 cells at 7.5 to 10 uM measured in presence of 60 uM Nec-1 after 16 hrs by Western blot analysis; format: functional, cell-based; settings: dose 7.5-10 µM; in short: as §1
T-24 [14] = experiment: Up-regulation of RIPK3 mRNA expression in human T24 cells at 7.5 to 12.5 uM measured by RT-PCR analysis; format: functional, cell-based; settings: dose 7.5-12.5 µM
In short: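 Total T24 RNA extracted with TRIzol. RT-PCR normalized to GAPDH, relative expression by 2−ΔΔCt versus control. Incubation 16 h for RIPK1/RIPK3/MLKL. At least three independent experiments, each in triplicate.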

T-24 [15] = experiment: Induction of mitochondrial dysfunction in human T24 cells assessed as decrease in mitochondrial membrane potential at 5 to 10 uM measured by JC-1 staining based assay; format: functional, cell-based; settings: dose 5-10 µM
In short: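 Floating and adherent T24 cells pooled after pretreatment. Washed in cold PBS and stained in the dark with JC-1 (10 μg mL−1). Red and green fluorescence imaged by laser scanning confocal microscopy, five random fields per sample.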

T-24 [16] = experiment: Induction of apoptosis in human T24 cells assessed as decrease in Bcl-2 expression at 5 to 7.5 uM measured by Western blot analysis; format: functional, cell-based; settings: dose 5-7.5 µM
In short: (§4)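 Apoptosis-related proteins measured by Western blot in T24 lysates: 40 μg protein per lane by SDS-PAGE, PVDF transfer, primary and peroxidase-linked secondary antibodies, ECL detection, densitometry of gray values with β-actin as loading control.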

T-24 [17] = experiment: Induction of apoptosis in human T24 cells assessed as increase in cleaved caspase-3 expression at 0 to 5 uM measured by Western blot analysis; format: functional, cell-based; settings: dose 0-5 µM; in short: as §4
T-24 [18] = experiment: Induction of necroptosis in human T24 cells assessed as viable cells at 7.5 uM and measured by trypan blue exclusion assay; format: functional; settings: read-out: Activity; in short: as §2
[19] = Cmax in Sprague-Dawley rat at 6 mg/kg, IG measured HPLC analysis; format: ADME, organism-based; set-up: dose 6 mg/kg, route ig; settings: in vivo, po
[20] = Tmax in Sprague-Dawley rat at 6 mg/kg, IG measured HPLC analysis; format: ADME, organism-based; settings: in vivo, po
In short: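 Fasted (12 h) male-unspecified Sprague-Dawley rats (250 ± 20 g), n = 6 per group. Single intragastric dose of suspension (2 mg mL−1 in Tween 80/0.9% NaCl 1.5:5 v/v). Orbital blood drawn at 0.5–48 h and plasma assayed by reversed-phase C18 HPLC-UV. One-compartment fit, weight 1.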

T-24 [21] = experiment: Up-regulation of MLKL expression in human T24 cells at 2.5 to 7.5 uM measured by ELISA assay; format: functional, cell-based; settings: dose 2.5-7.5 µM; in short: as §3
T-24 [22] = experiment: Down-regulation of p-RIPK1 expression in human T24 cells at 7.5 to 10 uM measured in presence of 60 uM Nec-1 after 16 hrs by Western blot analysis; format: functional, cell-based; settings: dose 7.5-10 µM; in short: as §1
T-24 [23] = experiment: Up-regulation of MLKL expression in human T24 cells at 7.5 to 10 uM measured after 16 hrs by Western blot analysis; format: functional, cell-based; settings: dose 7.5-10 µM
[24] = Selectivity index, ratio IC50 for antiproliferative activity against human HCV-29 cells over IC50 for antiproliferative activity against human T24 cells; format: toxicity, cell-based; settings: HCV-29 cells versus T24 cells
In short: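 MTT assay, 48 h exposure at final 1–40 μM in T24 and normal bladder epithelial HCV29 cells (5 × 10^3/well, seeded overnight, 37 °C). MTT added for 4 h and formazan dissolved in DMSO. IC50 taken relative to untreated control, four parallel samples. SI = IC50(HCV29)/IC50(T24).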

T-24 [25] = experiment: Up-regulation of RIPK1 expression in human T24 cells at 7.5 to 10 uM measured after 16 hrs by Western blot analysis; format: functional, cell-based; settings: dose 7.5-10 µM

Cmax [19]: 1190 ng/mL
Tmax [20]: 12 h
Compound: O=C(Nc1ccc(C(F)(F)F)cc1)Nc1cccc(CNc2nccnc2Cl)c1
Activity (T-24 [1]): Active
Activity (T-24 [2]): Active
Activity (T-24 [3]): Active
viability at 12.5 µM (T-24 [4]): 24.8%
Activity (T-24 [5]): Active
Activity (T-24 [6]): Active
Activity (T-24 [7]): Active
viability at 10 µM (T-24 [8]): 38%
Activity (T-24 [9]): Active
Activity (T-24 [10]): Active
Activity (T-24 [11]): Active
Activity (T-24 [12]): Active
Activity (T-24 [13]): Active
Activity (T-24 [14]): Active
Activity (T-24 [15]): Active
Activity (T-24 [16]): Active
Activity (T-24 [17]): Active
viability at 7.5 µM (T-24 [18]): 51%
Activity (T-24 [21]): Active
Activity (T-24 [22]): Active
Activity (T-24 [23]): Active
SI [24]: 6.56
Activity (T-24 [25]): Active

— ChEMBL document CHEMBL5104108, “Concise synthesis and biological activity evaluation of novel pyrazinyl-aryl urea derivatives against several cancer cell lines, which can especially induce T24 apoptotic and necroptotic cell death” (RSC Med Chem, 2022)
